Reference: ChEMBL document CHEMBL6092204, “Synthesis of pyridyl pyrimidine hedgehog signaling pathway inhibitors and their antitumor activity in human pancreatic cancer” (Eur J Med Chem, 2024)
Calls of active or inactive are those of the source. The rule behind the calls is not given here.

Experiments:
[1] = Inhibition of Hh signaling pathway in mouse NIH3T3 cells incubated for 48 hrs by Gli luciferase reporter assay; type: cell-based; conditions: NIH3T3, 48 h
Summary of the method: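 Reporter cells were seeded in 96-well plates, incubated overnight, then treated for 48 h. Lysate luciferase activity was measured with a dual-luciferase system, and firefly signal was normalised to Renilla.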

PANC-1 [2] = test: Induction of apoptosis in human PANC-1 cells assessed as viable cells at 10 uM incubated for 48 hrs by Annexin V-FITC/PI staining based flow cytometry (reference value: 93.2 %); type: functional; conditions: read-out: Activity
PANC-1 [3] = test: Induction of apoptosis in human PANC-1 cells assessed as early apoptotic cells at 10 uM incubated for 48 hrs by Annexin V-FITC/PI staining based flow cytometry (reference value: 1.88 %); type: functional
PANC-1 [4] = test: Induction of apoptosis in human PANC-1 cells assessed as late apoptotic cells at 10 uM incubated for 48 hrs by Annexin V-FITC/PI staining based flow cytometry (reference value: 2.74 %); type: functional
PANC-1 [5] = test: Induction of apoptosis in human PANC-1 cells assessed as necrotic cells at 10 uM incubated for 48 hrs by Annexin V-FITC/PI staining based flow cytometry (reference value: 2.24 %); type: functional
BXPC-3 [6] = test: Induction of apoptosis in human BXPC-3 cells assessed as viable cells at 10 uM incubated for 48 hrs by Annexin V-FITC/PI staining based flow cytometry (reference value: 91.5 %); type: functional; conditions: read-out: Activity
BXPC-3 [7] = test: Induction of apoptosis in human BXPC-3 cells assessed as early apoptotic cells at 10 uM incubated for 48 hrs by Annexin V-FITC/PI staining based flow cytometry (reference value: 1.11 %); type: functional
BXPC-3 [8] = test: Induction of apoptosis in human BXPC-3 cells assessed as late apoptotic cells at 10 uM incubated for 48 hrs by Annexin V-FITC/PI staining based flow cytometry (reference value: 6.72 %); type: functional
BXPC-3 [9] = test: Induction of apoptosis in human BXPC-3 cells assessed as necrotic cells at 10 uM incubated for 48 hrs by Annexin V-FITC/PI staining based flow cytometry (reference value: 0.71 %); type: functional
BxPC-3 [10] = test: Antitumor activity aginst human BxPC-3 cells xenografted in BALB/c nude mouse assessed as tumor growth inhibition at 15 mg/kg, ip qd for 21 days; conditions: time 21.0 day

Structure (SMILES) | IC50 [1] [µM] | other results
O=C(Nc1cccnc1)c1ccc(Nc2nccc(-c3cccnc3)n2)cc1 | 0.0281 | –
O=C(Nc1cccc(F)c1)c1ccc(Nc2nccc(-c3cccnc3)n2)cc1 | 0.0159 | –
Cc1ccccc1NC(=O)c1ccc(Nc2nccc(-c3cccnc3)n2)cc1 | 0.0146 | –
Cc1ccc(NC(=O)c2ccc(Nc3nccc(-c4cccnc4)n3)cc2)cc1F | 0.0464 | –
O=C(Nc1cccc(C(F)(F)F)c1)c1ccc(Nc2nccc(-c3cccnc3)n2)cc1 | 0.0256 | –
O=C(Nc1ccc(N2CCOCC2)cc1)c1ccc(Nc2nccc(-c3cccnc3)n2)cc1 | 0.0173 | –
COc1cc(NC(=O)c2ccc(Nc3nccc(-c4cccnc4)n3)cc2)cc(OC)c1OC | 0.0186 | –
COc1ccc(NC(=O)c2ccc(Nc3nccc(-c4cccnc4)n3)cc2)cc1OC | 0.0225 | –
CS(=O)(=O)c1ccc(C(=O)Nc2ccc(Cl)c(-c3ccccn3)c2)c(Cl)c1 [VISMODEGIB] | 0.0151 | viability at 10 µM (PANC-1 [2]): 91.8%; Activity (PANC-1 [3]): 2.2%; Activity (PANC-1 [4]): 3.3%; Activity (PANC-1 [5]): 2.68%; viability at 10 µM (BXPC-3 [6]): 90.6%; Activity (BXPC-3 [7]): 1.05%; Activity (BXPC-3 [8]): 7.55%; Activity (BXPC-3 [9]): 0.77%; inhibition (BxPC-3 [10]): Active
O=C(Nc1ccc(F)cc1)c1ccc(Nc2nccc(-c3cccnc3)n2)cc1 | 0.0353 | –
O=C(Nc1ccc(Cl)cc1)c1ccc(Nc2nccc(-c3cccnc3)n2)cc1 | 0.0248 | –
O=C(Nc1ccc(N2CCOCC2)c(F)c1)c1ccc(Nc2nccc(-c3cccnc3)n2)cc1 | 0.0335 | –
COc1cc(NC(=O)c2ccc(Nc3nccc(-c4cccnc4)n3)cc2)cc(OC)c1 | 0.0297 | –

Second part, led by results:

IC50 [1] [µM] | Structure (SMILES) | other results
0.0045 | CN1CCN(c2ccc(NC(=O)c3ccc(Nc4nccc(-c5cccnc5)n4)cc3)cc2)CC1 | –
0.0091 | COc1ccccc1NC(=O)c1ccc(Nc2nccc(-c3cccnc3)n2)cc1 | –
0.0103 | Cc1cc(F)cc(NC(=O)c2ccc(Nc3nccc(-c4cccnc4)n3)cc2)c1 | –
0.0142 | COc1ccc(NC(=O)c2ccc(Nc3nccc(-c4cccnc4)n3)cc2)cc1 | –
0.0138 | Cc1cccc(NC(=O)c2ccc(Nc3nccc(-c4cccnc4)n3)cc2)c1 | –
0.0055 | CNCc1ccc(C)c(NC(=O)c2ccc(Nc3nc(-c4ccccc4)c4ccccc4n3)cc2)c1 [BMS-833923] | –
0.0122 | CCOc1ccc(NC(=O)c2ccc(Nc3nccc(-c4cccnc4)n3)cc2)cc1 | –
